Data on twelve molecules can be found in ChEMBL document CHEMBL4270666, “Development of Dihydrodibenzooxepine Peroxisome Proliferator-Activated Receptor (PPAR) Gamma Ligands of a Novel Binding Mode as Anticancer Agents: Effective Mimicry of Chiral Structures by Olefinic E/ Z-Isomers” (J Med Chem, 2018).

For experiment [1], the target named is T1, Peroxisome proliferator-activated receptor gamma (Homo sapiens, UniProt P37231).
T1 sequence (P37231 whole entry): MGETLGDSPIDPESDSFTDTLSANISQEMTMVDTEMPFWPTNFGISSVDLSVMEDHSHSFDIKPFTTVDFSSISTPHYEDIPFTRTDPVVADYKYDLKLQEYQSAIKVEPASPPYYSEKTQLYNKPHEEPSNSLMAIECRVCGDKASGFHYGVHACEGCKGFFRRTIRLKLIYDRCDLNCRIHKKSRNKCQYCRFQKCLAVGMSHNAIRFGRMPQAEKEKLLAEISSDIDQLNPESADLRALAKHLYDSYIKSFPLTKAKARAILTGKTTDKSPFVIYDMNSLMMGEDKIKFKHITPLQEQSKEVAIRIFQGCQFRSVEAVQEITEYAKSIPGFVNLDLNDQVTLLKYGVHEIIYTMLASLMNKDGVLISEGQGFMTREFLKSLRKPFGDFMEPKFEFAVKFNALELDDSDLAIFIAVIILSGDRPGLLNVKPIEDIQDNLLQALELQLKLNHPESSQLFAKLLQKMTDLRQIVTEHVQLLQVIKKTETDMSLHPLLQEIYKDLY
Put plainly: Transactivation of GAL4-fused human PPARgamma transfected in HEK293BENA cells after 24 hrs by steady glo-luciferase reporter gene assay. It counts as cell-based. (In general: A reporter such as luciferase makes a cellular process visible.)

For experiment [2], the target named is T2, Peroxisome proliferator-activated receptor gamma (Homo sapiens) (UniProt P37231).
T2 sequence (whole entry): T1 sequence (P37231 whole entry)
In words: Agonist activity at PPARgamma in human MKN45 cells assessed as cell differentiation at 100 nM after 5 days by Hoechst 33342 staining-based assay. Summed up:
(§1)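 MKN45 cells grown in RPMI1640 with 10% FBS, penicillin/streptomycin, 37 °C, 5% CO2; seeded 2500 cells/well, exposed to compound (1-1000 nM, N = 3 per concentration) for 5 days. Hoechst 33342 nuclear stain, imaged; nuclear areas above 1,015.58 μm2 counted as aggregated clusters; aggregated-cluster area over total cell area gives aggregation rate, normalized to a reference agonist's maximum; EC50 at half-maximal activity.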

Experiment [3] deals with T2, Peroxisome proliferator-activated receptor gamma (Homo sapiens). Put plainly: Transactivation of PPARgamma in human MKN45 cells assessed as increase in angptl4 gene expression at 10 to 100 nM after 72 hrs by quantitative PCR analysis. The class given is cell-based. Summed up:
(§2)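 MKN45 cells treated with compound for 72 h (N = 3 per concentration); cells washed in cold PBS, total RNA isolated, transcript levels measured by quantitative PCR and corrected to GAPDH; fold-induction expressed relative to control/baseline.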

Experiment [4] shares this target. In words: Transactivation of PPARgamma in human MKN45 cells assessed as increase in adfp gene expression at 10 to 100 nM after 72 hrs by quantitative PCR analysis. It counts as cell-based. Summed up:
as §2

Experiment [5] shares this target. Put plainly: Transactivation of PPARgamma in human MKN45 cells assessed as decrease in vimentin gene expression at 10 to 100 nM after 72 hrs by quantitative PCR analysis. The class given is cell-based. An outline of the steps:
as §2

The target is the same in experiment [6]. In words: Agonist activity at PPARgamma in human MKN45 cells assessed as cell differentiation at 30 nM after 5 days by Hoechst 33342 staining-based assay relative to control. An outline of the steps: as §1
The species entered for a further experiment is Mus musculus. In words: Antidiabetic activity in db/db diabetic mouse model assessed as reduction in blood glucose levels relative to vehicle-treated control. It counts as functional. On the set-up: scale not given: the % may be the effect or the level left.
The nature of experiment [7]: Inhibition of cologenic growth of human DRO cells at 1 nM after 2 weeks by soft agar assay relative to control. The class given is functional. The settings on record: 336 h.
Experiment [8] has as its target T1, Peroxisome proliferator-activated receptor gamma. In words: Transactivation of PPARgamma (unknown origin) transfected in human DRO cells after 24 hrs by dual luciferase reporter gene assay. It counts as cell-based.

The source made the active and inactive calls. The calls are words filed in the database; no cut-off is given here.

A word on the EC50: it is the concentration that produces a half-maximal response. Broadly, the inhibition is the share of the control response that was lost under treatment.

With `CCCc1nc2c(CO)cccc2n1Cc1ccc2c(c1)COc1ccccc1/C2=C(\C)c1noc(=O)[nH]1`, the EC50 in experiment [1] was determined as 33 nM.

With `CCCc1nc2c(NS(C)(=O)=O)cccc2n1Cc1ccc2c(c1)COc1ccccc1/C2=C(\C)c1noc(=O)[nH]1`, the EC50 in experiment [1] was 166 nM.

Take `CCCc1nc(-c2ccncc2)cn1Cc1ccc2c(c1)COc1ccccc1/C2=C(\C)c1noc(=O)[nH]1`: it took 593 nM to reach a half-maximal effect in experiment [1] (EC50).

In turn, `CCCc1nc(-c2ccccc2)cn1Cc1ccc2c(c1)COc1ccccc1/C2=C(\C)c1noc(=O)[nH]1` displayed an EC50 in [1] of 151 nM.

Take `CCCc1nc2c(C)cccc2n1Cc1ccc2c(c1)COc1ccccc1/C2=C(\C)c1noc(=O)[nH]1`: the outcome in experiment [2], in experiment [3], in experiment [4] and in experiment [5] was Active. In addition, the Activity in experiment [6] amounted to 94%.

In turn, `CCc1nc2c(C)cc(C)nc2n1Cc1ccc2c(c1)CCc1ccccc1/C2=C(\C)c1noc(=O)[nH]1` showed an EC50 in [1] of 177 nM.

Molecule `CCCc1nc2ccccc2n1Cc1ccc2c(c1)COc1ccccc1/C2=C(\C)c1noc(=O)[nH]1` returned an EC50 in [1] of 2.7 nM.

Regarding `O=S(=O)(Nc1cc(Cl)c(Oc2cnc3ccccc3c2)c(Cl)c1)c1ccc(Cl)cc1Cl` [INT131], the Activity in the experiment listed under Mus musculus is recorded as 60%.

With `CCCCCS(=O)(=O)NC(=O)c1ccc2nc(C)n(Cc3ccc(Cl)cc3Cl)c2c1` [ATX08-001], in experiment [1], the concentration for a half-maximal effect (EC50) is 163 nM.

Molecule `Cc1cc(Oc2ccc3nc(COc4ccc(CC5SC(=O)NC5=O)cc4)n(C)c3c2)cc(C)c1N` (configuration not stated) [EFATUTAZONE] gave an inhibition at 0.001 µM in experiment [7] of 63%. It took 1 nM to reach a half-maximal effect in experiment [8] (EC50).

Take `CCCc1nc2c(C(=O)NCCO)cccc2n1Cc1ccc2c(c1)COc1ccccc1/C2=C(\C)c1noc(=O)[nH]1`: in [1], it took 57 nM to reach a half-maximal effect (EC50).

As to `CCc1nc2c(C)cc(C)nc2n1Cc1ccc2c(c1)COc1ccccc1/C2=C(\C)c1noc(=O)[nH]1`, the EC50 in experiment [1] was determined as 84 nM.
